# Most compounds without a hit are left out; they make up all but 6.4% or so of the library.
# WT yeast gro inh – growth inhibition of WT yeast, mitochondrial fusion screen | mitochondrial fusion phenotypic screen, WT strain | inhibition, % at 10 µM | 190,000 compounds, 2.1% hits | AID 1362; in the data active = inhibition above about 58%; tested in S. cerevisiae
# Tb MetRS inh – Trypanosoma brucei MetRS inhibition. AID 624268. inhibition, % at 11.9 µM. purified T. brucei MetRS, ATP depletion, Kinase-Glo luminescence. 360,000 compounds, 0.4% hits;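 active = inhibition above a per-plate cutoff of the control wells' mean inhibition plus 3 SD, cut at about 5.5% in these data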;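 note: 0% = DMSO wells median and 100% = median of wells with control inhibitor compound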
#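 Material: T. brucei methionyl-tRNA synthetase, purified; reagent: substrates ATP, L-methionine and bulk Escherichia coli tRNA; dosing: 11.9 µM single point; timing: 15 min plus 2 h at 25 °C; detection: luminescence of leftover ATP; evaluation: % inhibition; control set: DMSO-only wells as low control; replicates: singlicate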
# MPTP block – permeability transition pore inhibition; isolated mouse mitochondria, Ca2+ swelling absorbance, 30 min; inhibition, % at 10 µM; 360,000 compounds, 1.4% hits; AID 602449;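 active = inhibition of 50% or more, scaled per plate between neutral and stimulator controls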;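 note: 0% = DMSO wells given calcium and 100% = 1 mM EGTA wells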
# EBV gp42 inh – EBV gp42 inhibition. Q1HVG2. Fluorescence polarization binding assay, mP read-out. inhibition, % (tested at 21.74 µM). 220,000 compounds, 0.42% hits; in the data active = inhibition above about 50%
# Target sequence (Q1HVG2 whole entry, looked up): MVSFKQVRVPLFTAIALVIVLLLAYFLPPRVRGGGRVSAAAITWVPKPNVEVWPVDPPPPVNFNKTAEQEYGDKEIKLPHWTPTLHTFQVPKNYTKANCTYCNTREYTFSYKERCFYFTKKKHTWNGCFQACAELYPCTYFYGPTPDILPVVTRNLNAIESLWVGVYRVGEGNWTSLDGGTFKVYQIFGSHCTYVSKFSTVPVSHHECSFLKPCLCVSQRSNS
# NR3A LBD binder – NR3A (human) ligand-binding domain modulation. Tm shift relative to glycine control, % at 25 µM. AID 1259313. NR3A LBD differential scanning fluorimetry, Tm shift; 0% = protein alone, 100% = glycine-bound protein. 340,000 compounds, 2.5% hits;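 active = melting temperature shift of at least 10% of the positive control shift, at one fixed dose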
# CHOP inh – blocks CHOP induction under ER stress; CHO-K1 CHOP-promoter luciferase, tunicamycin-induced, 15-18 h; inhibition, % at 10 µM; 220,000 compounds, 3.8% hits;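 active = compounds that reduced the stress-induced luciferase reporter signal by more than about 70% of percent inhibition, limit read from the data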;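 note: 0% = tunicamycin plus vehicle and 100% = wells without tunicamycin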
# Rh123 counter – membrane potential counter-screen of mitochondrial pore inhibitors | shares compounds with MPTP block | isolated mitochondria, Rhodamine 123 fluorescence | inhibition, % at 10 µM | 5,000 compounds, 78% hits | AID 624504; in the data active = inhibition above about 22%;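 note: 0% = DMSO vehicle and 100% = positive control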
# MPTP abs DR – MPTP inhibition, dose response swelling confirmation; 780 compounds, 58% hits; IC50, µM; isolated mitochondria swelling, absorbance; shares compounds with MPTP block; in the data active = IC50 below about 20 µM
# MPTP cs DR – active in counter-screen for permeability transition pore inhibitors; shares compounds with MPTP block; isolated mitochondria counterscreen, fluorescence read-out; IC50, µM; 780 compounds, 49% hits; in the data active = IC50 below about 80 µM
# Numbers without * were called inactive; i = inactive; . = no result shown.
SMILES,WT yeast gro inh,Tb MetRS inh,MPTP block,EBV gp42 inh,NR3A LBD binder,CHOP inh,Rh123 counter,others
CCCCCCNC(=O)Nc1ccccc1,0.7,1.5,0.8,-19.5,1.5,15.5,.,
Cc1cc(F)ccc1NC(=O)c1ccc(NS(=O)(=O)c2cccs2)cc1,.,0.0,-1.7,.,.,.,.,
O=C(c1cc2sccc2n1Cc1ccccc1)N1CCN(c2nc3ccccc3s2)CC1,11.1,-0.3,101.9*,-4.7,-1.3,71.0*,102.1*,
CC(CNC(=O)c1cc(COc2ccc3ncccc3c2)on1)c1ccccc1 (stereo not given),.,-0.3,98.6*,.,-0.8,.,101.5*,
CC(C)CN1C(=S)SC(C)(C)C1n1oc(=O)n(-c2ccc(Cl)cc2)c1=O (stereo not given),-5.0,-1.6,87.8*,-1.7,10.7*,3.3,94.9*,
Cc1ccc2nc(-c3ccc(NC(=O)CSCC(=O)O)cc3)sc2c1,.,-0.6,5.6,-25.1,0.5,-3.6,.,
Nc1ccccc1N=Cc1ccc(-c2cccc(Cl)c2)o1,50.8,0.0,67.1*,-6.5,21.6*,-3.7,65.9*,
Cc1csc(-c2cc(C(=O)NCc3cc(C(F)(F)F)cc(C(F)(F)F)c3)n[nH]2)c1,.,-0.4,71.9*,.,.,.,77.9*,
O=C(CSc1nc2ccccc2o1)Nc1ccc(N2CCOCC2)cc1,3.9,-0.4,29.5,-1.7,8.8,-5.8,.,
O=C(NC1CCCCCCC1)c1cc(COc2ccc3ncccc3c2)on1,17.1,-0.8,101.9*,4.3,-10.4,81.0*,98.9*,
CC(C)=CCCC(C)CN1CCC(n2nccc2NC(=O)c2ccc3c(c2)OCO3)CC1 (stereo not given),.,-0.1,2.9,.,2.6,.,.,
O=C(/C(=C(\[O-])c1ccccc1)[n+]1ccc2ccccc2c1)c1ccc([N+](=O)[O-])cc1,14.8,0.0,-1.0,-5.8,-10.5,0.3,.,
COc1cc(-c2coc3c(C(=O)NCc4ccc(OC)c(OC)c4)cccc23)ccc1O,.,-0.1,73.0*,.,.,.,58.3*,
N#CC1=C(N)NC(SCC(=O)Nc2ccc(Br)cc2)=C(C#N)C12CCCCC2,19.6,4.3,88.6*,-7.4,31.0*,73.1*,89.3*,
CCOC(=O)Cc1csc(SC(C)C(=O)NC2CCCCC2C)n1 (stereo not given),.,-0.1,0.3,.,-4.8,.,.,
COC(=O)c1ccc(NC(=S)NC2CCc3ccccc32)cc1 (stereo not given),6.3,-0.3,80.0*,-4.4,8.0,21.8,81.3*,
O=C1/C(=C\c2cccc(O)c2O)SC(=S)N1Cc1ccccc1,.,0.5,91.6*,.,37.6*,.,45.8*,
CCOC(=O)C1(CCOc2ccccc2)CCN(Cc2ccc(COC)o2)CC1,-0.2,-0.1,61.2*,-4.8,-1.3,-5.7,2.9,MPTP abs DR=19*;MPTP cs DR=36.5*
CCN(CC)S(=O)(=O)c1ccc(N2CCCCC2)c(NC(=O)C2CSC3(C)CCC(=O)N23)c1 (stereo not given),.,-0.1,0.4,.,.,.,.,
Cc1cc(=O)[nH]c(-n2[nH]c3c(c2=O)CCCC3)n1,48.9,-0.1,-1.1,-0.6,2.5,-24.7,.,
O=C(N/N=C/c1cc([N+](=O)[O-])ccc1O)c1cc(-c2ccccc2)nc2ccccc12,5.0,-0.3,98.3*,-3.6,21.2*,58.0,50.1*,
c1ccc(CCNc2ncnc3sccc23)nc1,9.2,0.3,60.6*,-10.2,-1.1,26.5,16.2,MPTP abs DR=i;MPTP cs DR=52.5*
CCOC(=O)c1ccc(N2C(=O)c3n[nH]c(C)c3C2c2ccc(OC)cc2)cc1 (stereo not given),0.3,-0.9,1.3,-13.7,-26.0,51.9,.,
COc1ccc2oc(=N)c(C(=O)Nc3ccccc3)cc2c1,-14.4,-1.2,-2.4,-10.0,-0.1,0.1,.,
Cc1c(C(=O)N(Cc2cccc(Br)c2)C2CCS(=O)(=O)C2)oc2ccccc12 (stereo not given),.,-0.8,-0.2,.,-3.0,.,.,
Fc1ccc(CSc2ccc(-c3cccs3)nn2)cc1,0.0,0.3,1.8,-10.0,1.4,-18.6,.,
Nc1nccc(/C=C/c2ccc(Cl)cc2)n1,.,-0.8,1.0,-9.0,0.9,44.8,.,
Cc1ccc2c(nc3s/c(=C\c4ccc(-c5ccccc5C(=O)O)o4)c(=O)n32)c1C,.,-0.5,2.4,.,6.1,.,.,

# Screens as filed in PubChem BioAssay.
